Results on four molecules are retold here after ChEMBL document CHEMBL1914443, “Inhibition of c-Kit, VEGFR-2 (KDR), and ABCG2 by analogues of OSI-930” (Bioorg Med Chem Lett, 2011).

In data set [1] the target is T1, Mast/stem cell growth factor receptor Kit (Homo sapiens, UniProt P10721). Put plainly: Inhibition of c-Kit using Tyr 06 peptide as substrate at 10 uM after 60 mins by Z'-LYTE assay.
The target of data set [2] is Platelet-derived growth factor receptor alpha (Homo sapiens) (UniProt P16234). Put plainly: Inhibition of PDGFRalpha using Tyr 04 peptide as substrate at 10 uM after 60 mins by Z'-LYTE assay.
Chain of Platelet-derived growth factor receptor alpha (Homo sapiens) (P16234 whole entry): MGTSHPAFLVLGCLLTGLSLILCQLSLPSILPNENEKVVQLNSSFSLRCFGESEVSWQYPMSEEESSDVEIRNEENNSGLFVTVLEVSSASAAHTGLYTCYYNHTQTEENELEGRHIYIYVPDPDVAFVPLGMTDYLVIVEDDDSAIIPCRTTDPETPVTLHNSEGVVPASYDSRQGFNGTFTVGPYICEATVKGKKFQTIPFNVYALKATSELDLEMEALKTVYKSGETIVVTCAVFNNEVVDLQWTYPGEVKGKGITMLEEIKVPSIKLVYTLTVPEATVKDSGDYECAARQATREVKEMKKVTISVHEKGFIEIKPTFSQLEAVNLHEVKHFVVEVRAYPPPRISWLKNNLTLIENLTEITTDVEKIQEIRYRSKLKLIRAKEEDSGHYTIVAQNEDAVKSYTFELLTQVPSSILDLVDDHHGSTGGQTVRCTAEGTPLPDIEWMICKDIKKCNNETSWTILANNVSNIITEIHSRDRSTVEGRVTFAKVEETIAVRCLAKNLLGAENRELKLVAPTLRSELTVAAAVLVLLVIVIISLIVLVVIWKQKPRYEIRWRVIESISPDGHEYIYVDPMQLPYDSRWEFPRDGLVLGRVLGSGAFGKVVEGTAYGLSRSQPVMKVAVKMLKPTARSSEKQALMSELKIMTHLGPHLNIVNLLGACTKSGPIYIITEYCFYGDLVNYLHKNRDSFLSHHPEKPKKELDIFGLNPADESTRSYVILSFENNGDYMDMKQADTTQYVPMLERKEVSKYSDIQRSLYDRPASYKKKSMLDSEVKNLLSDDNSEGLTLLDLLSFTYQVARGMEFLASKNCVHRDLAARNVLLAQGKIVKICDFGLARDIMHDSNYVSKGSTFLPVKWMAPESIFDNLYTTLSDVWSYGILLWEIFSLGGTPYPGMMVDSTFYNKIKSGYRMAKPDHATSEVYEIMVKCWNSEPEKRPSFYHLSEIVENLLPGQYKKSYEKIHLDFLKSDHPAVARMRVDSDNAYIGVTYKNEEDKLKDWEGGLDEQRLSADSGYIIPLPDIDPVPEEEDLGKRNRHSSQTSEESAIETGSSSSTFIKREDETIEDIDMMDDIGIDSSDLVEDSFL
The target in data set [3] is Platelet-derived growth factor receptor beta (Homo sapiens) (UniProt P09619). As to the kind of experiment: Inhibition of PDGFRbeta using Tyr 04 peptide as substrate at 10 uM after 60 mins by Z'-LYTE assay.
Chain of Platelet-derived growth factor receptor beta (Homo sapiens) (P09619 whole entry): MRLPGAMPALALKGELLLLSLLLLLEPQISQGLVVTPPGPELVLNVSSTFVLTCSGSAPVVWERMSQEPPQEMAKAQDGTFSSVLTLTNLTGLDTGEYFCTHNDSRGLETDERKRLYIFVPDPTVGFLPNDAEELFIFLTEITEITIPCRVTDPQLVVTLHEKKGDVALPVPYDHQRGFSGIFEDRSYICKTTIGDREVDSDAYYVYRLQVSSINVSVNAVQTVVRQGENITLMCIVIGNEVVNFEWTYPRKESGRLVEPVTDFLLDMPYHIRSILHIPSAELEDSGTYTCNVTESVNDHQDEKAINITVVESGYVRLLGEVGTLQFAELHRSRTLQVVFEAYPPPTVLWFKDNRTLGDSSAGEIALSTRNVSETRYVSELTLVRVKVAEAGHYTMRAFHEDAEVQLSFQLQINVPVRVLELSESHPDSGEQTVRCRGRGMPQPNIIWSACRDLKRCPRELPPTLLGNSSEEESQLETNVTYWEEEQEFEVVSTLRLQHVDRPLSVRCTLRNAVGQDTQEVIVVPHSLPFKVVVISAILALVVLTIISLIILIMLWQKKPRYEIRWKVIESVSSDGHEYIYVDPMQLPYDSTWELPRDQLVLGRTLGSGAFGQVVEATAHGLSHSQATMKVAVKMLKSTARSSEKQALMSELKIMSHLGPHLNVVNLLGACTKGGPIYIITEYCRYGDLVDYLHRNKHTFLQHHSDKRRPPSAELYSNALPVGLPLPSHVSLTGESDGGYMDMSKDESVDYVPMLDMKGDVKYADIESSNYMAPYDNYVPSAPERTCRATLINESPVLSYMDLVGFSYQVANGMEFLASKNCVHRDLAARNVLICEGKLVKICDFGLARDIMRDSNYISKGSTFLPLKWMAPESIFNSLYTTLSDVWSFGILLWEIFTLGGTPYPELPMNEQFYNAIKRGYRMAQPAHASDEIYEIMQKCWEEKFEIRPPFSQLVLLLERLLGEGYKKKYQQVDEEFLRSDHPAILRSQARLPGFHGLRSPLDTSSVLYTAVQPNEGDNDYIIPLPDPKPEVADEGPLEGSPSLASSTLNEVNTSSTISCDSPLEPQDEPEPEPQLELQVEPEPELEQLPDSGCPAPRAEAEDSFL
In data set [4] the target is Receptor-type tyrosine-protein kinase FLT3 (Homo sapiens) (UniProt P36888). As to the kind of experiment: Inhibition of Flt3 using Tyr 02 peptide as substrate at 10 uM after 60 mins by Z'-LYTE assay.
In data set [5] the target is T2, Vascular endothelial growth factor receptor 2 (Homo sapiens, UniProt P35968). Put plainly: Inhibition of KDR using Tyr 01 peptide as substrate at 10 uM after 60 mins by Z'-LYTE assay.
Data set [6] concerns the target Vascular endothelial growth factor receptor 1 (Homo sapiens) (UniProt P17948). Put plainly: Inhibition of VEGFR1 using Tyr 04 peptide as substrate at 10 uM after 60 mins by Z'-LYTE assay.
For data set [7], the target named is Vascular endothelial growth factor receptor 3 (Homo sapiens) (UniProt P35916). As to the kind of experiment: Inhibition of VEGFR3 using Tyr 04 peptide as substrate at 10 uM after 60 mins by Z'-LYTE assay.
In data set [8] the target is Angiopoietin-1 receptor (Homo sapiens) (UniProt Q02763). As to the kind of experiment: Inhibition of Tie-2 using Tyr 05 peptide as substrate at 10 uM after 60 mins by Z'-LYTE assay.
The target in data set [9] is Platelet-derived growth factor receptor alpha (Homo sapiens) (UniProt P16234). Put plainly: Inhibition of PDGFRalpha using Tyr 04 peptide as substrate at 1 uM after 60 mins by Z'-LYTE assay.
The target in data set [10] is T1, Mast/stem cell growth factor receptor Kit. Put plainly: Inhibition of c-Kit using Tyr 06 peptide as substrate at 1 uM after 60 mins by Z'-LYTE assay.
In data set [11] the target is Platelet-derived growth factor receptor beta (Homo sapiens) (UniProt P09619). As to the kind of experiment: Inhibition of PDGFRbeta using Tyr 04 peptide as substrate at 1 uM after 60 mins by Z'-LYTE assay.
Data set [12] has as its target Receptor-type tyrosine-protein kinase FLT3 (Homo sapiens) (UniProt P36888). Put plainly: Inhibition of Flt3 using Tyr 02 peptide as substrate at 1 uM after 60 mins by Z'-LYTE assay.
For data set [13], the target named is T2, Vascular endothelial growth factor receptor 2. Put plainly: Inhibition of KDR using Tyr 01 peptide as substrate at 1 uM after 60 mins by Z'-LYTE assay.
Data set [14] concerns the target Vascular endothelial growth factor receptor 1 (Homo sapiens) (UniProt P17948). Put plainly: Inhibition of VEGFR1 using Tyr 04 peptide as substrate at 1 uM after 60 mins by Z'-LYTE assay.
Data set [15] addresses Vascular endothelial growth factor receptor 3 (Homo sapiens) (UniProt P35916). Put plainly: Inhibition of VEGFR3 using Tyr 04 peptide as substrate at 1 uM after 60 mins by Z'-LYTE assay.
Data set [16] concerns the target Angiopoietin-1 receptor (Homo sapiens) (UniProt Q02763). As to the kind of experiment: Inhibition of Tie-2 using Tyr 05 peptide as substrate at 1 uM after 60 mins by Z'-LYTE assay.
Another data set concerns the target T3, ABCG2 (Homo sapiens, UniProt Q9UNQ0).
T3 sequence (Q9UNQ0 whole entry): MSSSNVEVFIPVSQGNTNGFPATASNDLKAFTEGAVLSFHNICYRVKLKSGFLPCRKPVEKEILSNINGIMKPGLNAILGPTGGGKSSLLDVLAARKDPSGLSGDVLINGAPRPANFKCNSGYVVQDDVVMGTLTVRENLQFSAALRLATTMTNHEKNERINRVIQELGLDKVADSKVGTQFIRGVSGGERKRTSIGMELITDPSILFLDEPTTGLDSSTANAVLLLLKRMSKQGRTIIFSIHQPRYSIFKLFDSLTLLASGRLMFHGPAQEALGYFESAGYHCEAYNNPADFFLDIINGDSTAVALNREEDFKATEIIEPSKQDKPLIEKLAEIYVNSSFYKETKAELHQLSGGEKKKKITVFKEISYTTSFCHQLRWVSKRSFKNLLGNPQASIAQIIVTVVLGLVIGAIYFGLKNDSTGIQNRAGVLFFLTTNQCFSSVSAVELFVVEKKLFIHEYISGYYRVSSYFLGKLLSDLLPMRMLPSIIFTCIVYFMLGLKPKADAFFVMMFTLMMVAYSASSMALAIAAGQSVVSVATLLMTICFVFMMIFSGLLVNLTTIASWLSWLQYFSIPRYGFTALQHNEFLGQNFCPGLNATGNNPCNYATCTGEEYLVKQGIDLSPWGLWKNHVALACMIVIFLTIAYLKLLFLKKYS
Put plainly: Inhibition of ATP-dependent ABCG2 pump assessed as ratio of compound IC50 for HEK/ABCG2-482-R2 cells to IC50 for HEK293/pcDNA3.1 cells after 72 hrs by MTT assay. Conditions: HEK/ABCG2-482-R2 cells versus HEK293/pcDNA3.1 cells, read-out: Ratio IC50. The method, boiled down: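 Fold-resistance was calculated as mitoxantrone IC50 in HEK/ABCG2-482-R2 (wild-type ABCG2-transfected) cells divided by mitoxantrone IC50 in HEK293/pcDNA3 parental cells, with or without analogue at 10 μM. FTC at 2.5 μM served as the reference. Cell survival was measured by MTT. Results are means ± SD of at least three independent experiments, each run in triplicate.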

SMILES strings stand for the structures.

T1 sequence (P10721 whole entry): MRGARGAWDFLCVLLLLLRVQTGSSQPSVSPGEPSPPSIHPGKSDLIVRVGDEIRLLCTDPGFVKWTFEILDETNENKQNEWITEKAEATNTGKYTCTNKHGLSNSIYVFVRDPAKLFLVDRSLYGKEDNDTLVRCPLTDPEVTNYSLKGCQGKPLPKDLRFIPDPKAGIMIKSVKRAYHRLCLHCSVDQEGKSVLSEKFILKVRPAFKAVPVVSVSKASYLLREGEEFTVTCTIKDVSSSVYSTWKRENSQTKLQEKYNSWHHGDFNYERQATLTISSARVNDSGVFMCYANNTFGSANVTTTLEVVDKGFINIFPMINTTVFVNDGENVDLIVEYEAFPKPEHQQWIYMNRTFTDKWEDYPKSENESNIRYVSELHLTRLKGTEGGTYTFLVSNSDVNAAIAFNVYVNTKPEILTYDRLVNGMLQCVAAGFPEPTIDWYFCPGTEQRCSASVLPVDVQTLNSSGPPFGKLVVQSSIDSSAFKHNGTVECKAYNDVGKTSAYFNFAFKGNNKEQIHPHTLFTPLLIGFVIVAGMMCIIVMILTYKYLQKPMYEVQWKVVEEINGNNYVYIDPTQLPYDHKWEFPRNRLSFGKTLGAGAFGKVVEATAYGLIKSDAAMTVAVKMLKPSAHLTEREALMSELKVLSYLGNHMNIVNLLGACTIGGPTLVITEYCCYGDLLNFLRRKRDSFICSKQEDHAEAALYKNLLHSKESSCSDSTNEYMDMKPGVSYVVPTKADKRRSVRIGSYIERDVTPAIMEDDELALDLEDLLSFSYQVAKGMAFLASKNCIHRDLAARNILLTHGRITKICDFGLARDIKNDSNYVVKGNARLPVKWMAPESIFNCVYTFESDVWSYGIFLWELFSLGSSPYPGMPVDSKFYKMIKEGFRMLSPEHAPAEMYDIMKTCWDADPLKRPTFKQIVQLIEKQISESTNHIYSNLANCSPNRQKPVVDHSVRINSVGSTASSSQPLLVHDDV
Chain of Vascular endothelial growth factor receptor 1 (Homo sapiens) (P17948 whole entry): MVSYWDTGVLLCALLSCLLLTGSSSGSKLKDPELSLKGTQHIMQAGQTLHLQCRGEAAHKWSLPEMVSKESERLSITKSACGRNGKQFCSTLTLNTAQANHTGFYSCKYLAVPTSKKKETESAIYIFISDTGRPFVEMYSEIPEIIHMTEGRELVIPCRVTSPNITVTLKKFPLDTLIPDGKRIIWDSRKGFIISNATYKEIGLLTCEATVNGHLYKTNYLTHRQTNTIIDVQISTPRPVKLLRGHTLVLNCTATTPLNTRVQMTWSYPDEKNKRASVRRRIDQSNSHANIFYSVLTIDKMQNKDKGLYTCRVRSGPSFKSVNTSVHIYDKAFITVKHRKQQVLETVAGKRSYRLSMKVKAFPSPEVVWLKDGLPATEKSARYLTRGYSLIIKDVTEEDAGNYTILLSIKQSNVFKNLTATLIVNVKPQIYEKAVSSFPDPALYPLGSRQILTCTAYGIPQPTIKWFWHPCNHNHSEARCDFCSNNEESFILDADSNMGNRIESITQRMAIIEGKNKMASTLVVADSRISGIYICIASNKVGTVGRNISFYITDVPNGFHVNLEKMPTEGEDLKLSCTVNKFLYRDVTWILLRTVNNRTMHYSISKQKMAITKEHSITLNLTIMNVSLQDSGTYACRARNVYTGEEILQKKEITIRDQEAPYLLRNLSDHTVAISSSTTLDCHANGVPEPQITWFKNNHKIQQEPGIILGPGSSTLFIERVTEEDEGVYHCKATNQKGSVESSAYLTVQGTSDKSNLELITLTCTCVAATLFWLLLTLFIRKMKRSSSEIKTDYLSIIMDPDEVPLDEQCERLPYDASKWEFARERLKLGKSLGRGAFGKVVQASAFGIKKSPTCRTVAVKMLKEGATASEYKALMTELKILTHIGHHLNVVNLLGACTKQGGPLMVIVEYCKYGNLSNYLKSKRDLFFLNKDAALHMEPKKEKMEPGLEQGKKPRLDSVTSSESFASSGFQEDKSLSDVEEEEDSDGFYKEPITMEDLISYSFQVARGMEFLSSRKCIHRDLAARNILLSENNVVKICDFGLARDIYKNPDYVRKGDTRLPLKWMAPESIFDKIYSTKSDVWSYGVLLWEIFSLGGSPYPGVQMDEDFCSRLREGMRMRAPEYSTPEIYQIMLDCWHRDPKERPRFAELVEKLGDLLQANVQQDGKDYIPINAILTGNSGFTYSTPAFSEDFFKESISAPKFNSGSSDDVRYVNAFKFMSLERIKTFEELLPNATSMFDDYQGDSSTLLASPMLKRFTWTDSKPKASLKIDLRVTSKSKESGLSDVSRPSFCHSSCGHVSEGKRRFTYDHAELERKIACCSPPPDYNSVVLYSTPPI

For the molecule `O=C(Nc1ccc(OC(F)(F)F)cc1)c1sccc1NCc1cccc([N+](=O)[O-])c1`, the inhibition in data set [1], in data set [2], in [3], in data set [4], in data set [5] and in [6] was less than 40% throughout. Further, the inhibition in [7], in data set [8], in data set [9], in [10], in data set [11] and in data set [12] was less than 40% throughout. Besides, the inhibition in data set [13], in data set [14], in data set [15] and in data set [16] was less than 40% in each case.
Turning to `O=C(Nc1ccc(OC(F)(F)F)cc1)c1sccc1NCc1ccccc1N=C=S`, the inhibition in [1], in data set [2], in data set [3], in [4], in [5] and in data set [6] was less than 40% each time. Moreover, the inhibition in [7], in [8], in data set [9], in data set [10], in [11] and in [12] was less than 40% in each case. In addition, the inhibition in [13], in data set [14], in [15] and in [16] was less than 40% throughout.
Consider `O=C1c2c(O)ccc(O)c2C(=O)c2c(NCCNCCO)ccc(NCCNCCO)c21` [MITOXANTRONE], for which the selectivity ratio at 72 h on ABCG2 was 15.3.
Consider `Nc1ccc(CNc2ccsc2C(=O)Nc2ccc(OC(F)(F)F)cc2)cc1`, for which the inhibition in [1], in [2], in data set [3], in data set [4], in data set [5] and in data set [6] was less than 40% each time. In addition, the inhibition in [7], in data set [8], in data set [9], in [10], in data set [11] and in data set [12] was less than 40% throughout. The inhibition in data set [13], in [14], in [15] and in data set [16] was less than 40% each time.
